Data published in ChEMBL document CHEMBL1944582, “Pyrazolopyridine Inhibitors of B-Raf(V600E). Part 1: The Development of Selective, Orally Bioavailable, and Efficacious Inhibitors” (ACS Med Chem Lett, 2011).
Converted amounts (≈) assume the structure as drawn.

Legend:
[1] = molecular target: T1, Serine/threonine-protein kinase B-raf (Homo sapiens, UniProt P15056, V600E); experiment: Inhibition of B-Raf V600E mutant-mediated Erk phosphorylation in human A375 cells after 1 hr by fluorescence analysis; assay type: cell-based, A-375
T1 sequence (P15056 2-766 V600E limits assumed): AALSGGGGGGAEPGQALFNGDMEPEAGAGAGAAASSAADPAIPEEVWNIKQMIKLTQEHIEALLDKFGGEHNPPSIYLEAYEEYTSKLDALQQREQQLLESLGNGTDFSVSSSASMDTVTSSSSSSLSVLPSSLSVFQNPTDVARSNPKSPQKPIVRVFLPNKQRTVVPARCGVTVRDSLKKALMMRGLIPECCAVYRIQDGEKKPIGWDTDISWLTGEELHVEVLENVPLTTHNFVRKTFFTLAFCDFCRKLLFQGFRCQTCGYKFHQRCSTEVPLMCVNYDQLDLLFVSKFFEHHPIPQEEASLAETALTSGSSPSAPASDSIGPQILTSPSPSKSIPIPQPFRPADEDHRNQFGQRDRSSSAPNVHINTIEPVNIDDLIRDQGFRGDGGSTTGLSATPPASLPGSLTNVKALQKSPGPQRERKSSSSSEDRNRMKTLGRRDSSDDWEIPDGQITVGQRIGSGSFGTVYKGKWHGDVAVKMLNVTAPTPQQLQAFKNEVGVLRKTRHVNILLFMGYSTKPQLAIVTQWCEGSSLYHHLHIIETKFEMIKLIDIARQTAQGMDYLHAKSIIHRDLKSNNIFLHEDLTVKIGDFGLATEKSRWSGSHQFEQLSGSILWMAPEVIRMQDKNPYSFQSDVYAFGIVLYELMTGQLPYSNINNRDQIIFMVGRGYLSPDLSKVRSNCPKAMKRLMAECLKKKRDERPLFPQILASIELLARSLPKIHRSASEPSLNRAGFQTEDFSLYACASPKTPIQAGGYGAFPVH
In short: (§1)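 Cells were not stimulated, and inhibition was read against their basal ERK phosphorylation. This was the mechanistic cellular assay, run in both Malme-3M and A375 lines.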

[2] = molecular target: T1, Serine/threonine-protein kinase B-raf; experiment: Inhibition of full length human B-Raf V600E mutant expressed in baculovirus infected insect cells assessed as [gamma-33P]incorporation into MEK after 60 mins by scintillation counting
[3] = molecular target: T1, Serine/threonine-protein kinase B-raf; experiment: Inhibition of B-Raf V600E mutant-mediated Erk phosphorylation in human MALME-3M cells after 1 hr by fluorescence analysis; assay type: cell-based; in short: as §1
COLO 205 [4] = experiment: Cytotoxicity against human COLO205 cells after 4 days by CellTiter-Glo assay; assay type: functional, cell-based; details: COLO 205, 96 h
[5] = Inhibition of CYP450 at 25 uM; assay type: ADME
Mus musculus [6] = experiment: Toxicity in human COLO205 cells xenografted mouse assessed as change in body weight at 125 mg/kg, po administered QD for 20 days; details: in vivo, 480 h
[7] = Oral bioavailability in CD-1 mouse at 2.5 to 80 mg/kg as formulation of 25% SDD; assay type: ADME, organism-based; details: in vivo
In short: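 Oral bridging PK in mice used a 25% amorphous spray-dried dispersion on HPMCAS polymer at 2.5, 10, 40 and 80 mg/kg. Bioavailability (F) was derived per dose. The earlier solution vehicle was 40% PEG400/10% ethanol/50% water, with select intravenous dosing.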

[8] = Aqueous solubility of the compound in phosphate buffer at pH 7.4 after 24 hrs by HPLC analysis; assay type: physicochemical
[9] = Oral bioavailability in CD-1 mouse at 100 mg/kg as a solution in 40%PEG400/10%ethanol/50% water; assay type: ADME, organism-based; details: in vivo
COLO 205 [10] = experiment: Antitumor activity against human COLO205 cells xenografted in po dosed mouse assessed as tumor growth inhibition administered QD for 20 days; assay type: functional; details: COLO 205, po, 480 h
In short: (§2)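 Mice with established Colo205 xenografts received the spray-dried dispersion orally at ascending doses once daily for 17 or 20 days. Tumor growth inhibition is expressed as percent of vehicle control, and ED50 and ED90 are given in mg/kg.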

[11] = AUC in CD-1 mouse at 30 mg/kg, po; assay type: ADME, organism-based; set-up: dose 30 mg/kg, route oral; details: plasma
In short: (§3)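 Single oral dose given to mice as a solution in 40% PEG400/10% ethanol/50% water, at 30 mg/kg or 100 mg/kg. Exposure is reported as AUC in μg h/mL.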

[12] = molecular target: Voltage-gated inwardly rectifying potassium channel KCNH2 (Homo sapiens, UniProt Q12809); experiment: Inhibition of human Erg at 100 uM
Chain of Voltage-gated inwardly rectifying potassium channel KCNH2 (Q12809 whole entry): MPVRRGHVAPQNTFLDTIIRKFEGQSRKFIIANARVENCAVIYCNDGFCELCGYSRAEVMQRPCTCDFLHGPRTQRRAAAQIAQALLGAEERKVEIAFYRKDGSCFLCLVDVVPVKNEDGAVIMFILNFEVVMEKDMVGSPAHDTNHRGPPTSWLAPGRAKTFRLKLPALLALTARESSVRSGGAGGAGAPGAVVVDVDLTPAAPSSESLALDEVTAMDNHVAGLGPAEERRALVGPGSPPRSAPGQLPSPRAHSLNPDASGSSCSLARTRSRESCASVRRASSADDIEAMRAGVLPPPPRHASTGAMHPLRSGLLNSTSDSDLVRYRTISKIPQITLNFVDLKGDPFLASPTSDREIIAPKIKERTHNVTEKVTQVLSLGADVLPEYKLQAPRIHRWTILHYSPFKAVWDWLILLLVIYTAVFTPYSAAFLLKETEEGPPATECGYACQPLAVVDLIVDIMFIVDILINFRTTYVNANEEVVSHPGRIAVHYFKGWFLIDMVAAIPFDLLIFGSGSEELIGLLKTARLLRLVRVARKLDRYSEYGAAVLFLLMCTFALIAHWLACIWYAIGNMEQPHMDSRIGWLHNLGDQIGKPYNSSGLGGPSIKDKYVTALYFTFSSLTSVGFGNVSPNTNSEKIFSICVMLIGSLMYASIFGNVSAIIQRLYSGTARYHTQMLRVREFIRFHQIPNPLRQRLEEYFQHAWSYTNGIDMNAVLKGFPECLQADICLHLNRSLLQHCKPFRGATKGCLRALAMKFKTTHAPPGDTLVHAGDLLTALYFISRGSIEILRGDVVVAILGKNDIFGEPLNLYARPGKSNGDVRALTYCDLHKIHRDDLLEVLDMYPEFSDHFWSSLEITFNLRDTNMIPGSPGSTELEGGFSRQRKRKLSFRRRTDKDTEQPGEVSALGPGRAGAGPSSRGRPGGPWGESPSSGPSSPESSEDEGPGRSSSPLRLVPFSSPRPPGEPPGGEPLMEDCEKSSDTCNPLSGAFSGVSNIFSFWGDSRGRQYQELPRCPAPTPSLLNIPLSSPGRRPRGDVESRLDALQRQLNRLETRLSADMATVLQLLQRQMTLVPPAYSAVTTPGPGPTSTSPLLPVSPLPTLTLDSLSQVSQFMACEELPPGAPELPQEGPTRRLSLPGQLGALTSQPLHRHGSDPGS

[13] = AUC in CD-1 mouse at 100 mg/kg, po; assay type: ADME, organism-based; set-up: dose 100 mg/kg, route oral; details: plasma; in short: as §3
Salmonella typhimurium = experiment: Induction of mutagenesis in Salmonella Typhimurium by Ames test; assay type: toxicity, organism-based; details: salmonella enterica subsp. enterica serovar typhimurium
[14] = Oral bioavailability in CD-1 mouse at 30 mg/kg as a solution in 40% PEG400/10%ethanol/50% water; assay type: ADME, organism-based; details: in vivo
[15] = Aqueous solubility of the compound in phosphate buffer at pH 6.5 after 24 hrs by HPLC analysis; assay type: physicochemical
Mus musculus [16] = experiment: Toxicity in human COLO205 cells xenografted mouse assessed as change in body weight at 100 mg/kg, po administered QD for 17 days; details: in vivo, 408 h
[17] = Plasma protein binding in CD-1 mouse; assay type: ADME, cell-free; details: read-out: PPB (converted)
[18] = Volume of distribution in CD-1 mouse; assay type: ADME, organism-based; details: in vivo
In short: (§4)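 Some compounds were also given intravenously to mice. Clearance is reported in mL/min/kg and volume of distribution in L/kg.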

[19] = Clearance in CD-1 mouse; assay type: ADME, organism-based; details: in vivo; in short: as §4
[20] = Oral bioavailability in CD-1 mouse at 60 mg/kg as formulation of 25% SDD; assay type: ADME, organism-based; details: in vivo
In short: (§5)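 Oral dosing in mice used a 25% amorphous spray-dried dispersion on HPMCAS polymer, given at 10, 30, 60 and 100 mg/kg. Oral bioavailability (F) was determined at each dose.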

[21] = Oral bioavailability in CD-1 mouse at 100 mg/kg as formulation of 25% SDD; assay type: ADME, organism-based; details: in vivo; in short: as §5
[22] = Oral bioavailability in CD-1 mouse at 30 mg/kg as formulation of 25% SDD; assay type: ADME, organism-based; details: in vivo; in short: as §5
[23] = Oral bioavailability in CD-1 mouse at 10 mg/kg as formulation of 25% SDD; assay type: ADME, organism-based; details: in vivo; in short: as §5
COLO 205 [24] = experiment: Antitumor activity against human COLO205 cells xenografted in po dosed mouse assessed as tumor growth inhibition administered QD for 17 days; assay type: functional; details: COLO 205, po, 408 h; in short: as §2

In the case of `CCCS(=O)(=O)Nc1ccc(F)c(C(=O)Nc2ccc(N)nc2)c1F`, the IC50 [1] is reported as greater than 3000 nM, the IC50 [2] is reported as 920 nM and the IC50 [3] is reported as 2400 nM.
In the case of `CCCS(=O)(=O)Nc1ccc(F)c(C(=O)Nc2cnc3[nH]nc(OC)c3c2)c1F`, the EC50 (COLO 205 [4]) is reported as 80 nM, the “inhibition (INH)” value [5] is reported as “Not Active” and the Activity (Mus musculus [6]) is reported as “Non-toxic”. It also gave a bioavailability [7] of 19%, a solubility at 24 h [8] of 9 µg/mL (≈ 21.2 µM) and a bioavailability [9] of 51%. For the same compound, the IC50 [1] was 150 nM, the ED50 (COLO 205 [10]) was 20 mg/kg and the ED90 (COLO 205 [10]) was 80 mg/kg. The AUC [11] was 190 µg·h/mL, the “inhibition (INH)” value [12] was “Not Active” and the AUC [13] was 664 µg·h/mL. The Activity (Salmonella typhimurium) was “Non-toxic”, the IC50 [3] was 19 nM and the bioavailability [14] was 48%. For the same compound, the solubility at 24 h [15] was 4 µg/mL (≈ 9.4 µM), the Activity (Mus musculus [16]) was “Non-toxic” and the fraction unbound [17] was 0.026.
`CCCS(=O)(=O)Nc1ccc(Cl)c(C(=O)Nc2cnc3[nH]ncc3c2)c1F` showed a solubility at 24 h [8] of 48 µg/mL (≈ 117 µM), a Vd [18] of 0.17 L/kg and an IC50 [1] of 560 nM. For the same compound, the IC50 [2] was 6.3 nM, the AUC [11] was 147 µg·h/mL and the clearance [19] was 2.3 mL/min/kg. For the same compound, the IC50 [3] was 56 nM, the bioavailability [14] was 67% and the solubility at 24 h [15] was 15 µg/mL (≈ 36.4 µM). It also gave a fraction unbound [17] of 0.029.
For `CCCS(=O)(=O)Nc1ccc(F)c(C(=O)Nc2cnc(N)c(Br)c2)c1F`, the IC50 [1] was 1200 nM and the IC50 [3] was 310 nM.
`CCCS(=O)(=O)Nc1ccc(F)c(C(=O)Nc2cnc3[nH]ccc3c2)c1F` gave a solubility at 24 h [8] of 4 µg/mL (≈ 10.1 µM), a Vd [18] of 0.2 L/kg and an IC50 [1] of 290 nM. It also gave an IC50 [2] of 38 nM, an AUC [11] of 200 µg·h/mL and a clearance [19] of 1.9 mL/min/kg. For the same compound, the IC50 [3] was 94 nM, the bioavailability [14] was 76% and the solubility at 24 h [15] was 1 µg/mL (≈ 2.54 µM). For the same compound, the fraction unbound [17] was 0.021.
`CCCS(=O)(=O)Nc1ccc(F)c(C(=O)Nc2cnc3[nH]ncc3c2)c1F` gave a solubility at 24 h [8] of 150 µg/mL (≈ 379 µM), a Vd [18] of 0.68 L/kg and an IC50 [1] of 430 nM. For the same compound, the IC50 [2] was 17 nM, the AUC [11] was 40 µg·h/mL and the clearance [19] was 15 mL/min/kg. It also gave an IC50 [3] of 62 nM, a bioavailability [14] of 100% and a solubility at 24 h [15] of 80 µg/mL (≈ 202 µM). The fraction unbound [17] was 0.129.
With `CCCS(=O)(=O)Nc1ccc(Cl)c(C(=O)Nc2cnc3[nH]nc(OC)c3c2)c1F` the EC50 (COLO 205 [4]) was 70 nM, the “inhibition (INH)” value [5] was “Not Active” and the Activity (Mus musculus [6]) was “Non-toxic”. It also gave a solubility at 24 h [8] of 2 µg/mL (≈ 4.53 µM), a Vd [18] of 0.11 L/kg and a bioavailability [9] of 1.2%. For the same compound, the bioavailability [20] was 19%, the IC50 [1] was 240 nM and the IC50 [2] was 1.7 nM. The AUC [11] was 1080 µg·h/mL, the “inhibition (INH)” value [12] was “Not Active” and the bioavailability [21] was 13%. The bioavailability [22] was 28%, the clearance [19] was 1 mL/min/kg and the AUC [13] was 50.7 µg·h/mL. The Activity (Salmonella typhimurium) was “Non-toxic”, the IC50 [3] was 20 nM and the bioavailability [14] was 53%. For the same compound, the bioavailability [23] was 53%, the ED50 (COLO 205 [24]) was 11 mg/kg and the ED90 (COLO 205 [24]) was 50 mg/kg. For the same compound, the solubility at 24 h [15] was less than 1 µg/mL, the Activity (Mus musculus [16]) was “Non-toxic” and the fraction unbound [17] was 0.009.
`CCCS(=O)(=O)Nc1ccc(F)c(C(=O)Nc2cccnc2)c1F` showed an IC50 [1] greater than 3000 nM, an IC50 [2] of 3900 nM and an IC50 [3] of 6700 nM.
Compound `CCCS(=O)(=O)Nc1ccc(F)c(C(=O)Nc2cnc3[nH]nc(N(C)C)c3c2)c1F` has a solubility at 24 h [8] of 450 µg/mL (≈ 1030 µM), an IC50 [1] of 650 nM and an IC50 [2] of 8.2 nM. The AUC [11] was 1.09 µg·h/mL, the IC50 [3] was 40 nM and the solubility at 24 h [15] was 290 µg/mL (≈ 661 µM). For the same compound, the fraction unbound [17] was 0.092.
For `CCCS(=O)(=O)Nc1ccc(F)c(C(=O)Nc2cnc3[nH]nc(C)c3c2)c1F`, the solubility at 24 h [8] was 740 µg/mL (≈ 1810 µM), the IC50 [1] was 830 nM and the IC50 [2] was 12 nM. The AUC [11] was 18.3 µg·h/mL, the IC50 [3] was 86 nM and the solubility at 24 h [15] was 380 µg/mL (≈ 928 µM). It also gave a fraction unbound [17] of 0.101.
In the case of `CCCS(=O)(=O)Nc1ccc(F)c(C(=O)Nc2cnc3[nH]cnc3c2)c1F`, the IC50 [1] is reported as greater than 3000 nM, the IC50 [2] is reported as 61 nM and the IC50 [3] is reported as 2400 nM.
Work on `CCCS(=O)(=O)Nc1ccc(F)c(C(=O)c2c[nH]c3ncc(-c4ccc(Cl)cc4)cc23)c1F` [VEMURAFENIB] yielded an EC50 (COLO 205 [4]) of 240 nM.
For `CCCS(=O)(=O)Nc1ccc(F)c(C(=O)Nc2cnc3[nH]cc(Br)c3c2)c1F`, the solubility at 24 h [8] was less than 1 µg/mL, the Vd [18] was 0.24 L/kg and the IC50 [1] was 190 nM. It also gave an IC50 [2] of 3.4 nM, an AUC [11] of 49 µg·h/mL and a clearance [19] of 7.2 mL/min/kg. The IC50 [3] was 39 nM, the bioavailability [14] was 71% and the solubility at 24 h [15] was less than 1 µg/mL. It also gave a fraction unbound [17] of 0.006.
`CCCS(=O)(=O)Nc1ccc(F)c(C(=O)Nc2cnc3[nH]nc(Br)c3c2)c1F` showed a solubility at 24 h [8] of 3 µg/mL (≈ 6.33 µM), an IC50 [1] of 260 nM and an IC50 [2] of 4 nM. The AUC [11] was 52.5 µg·h/mL, the IC50 [3] was 44 nM and the solubility at 24 h [15] was 1 µg/mL (≈ 2.11 µM). The fraction unbound [17] was 0.016.
